Molecules are shown by their SMILES. Active and inactive are the calls of the source.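 The calls were made as follows: active = compounds whose fitted caspase activation midpoint falls no more than tenfold above the top tested dose; inconclusive = flat fit with activity between 30 and 70 percent, or failed fit; inactive = the rest.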

This assay has as its system MEF Flag-A1-IRES-BIM, caspase-Glo luminescence, 3 h. As to the kind of experiment: caspase activation in A1/BIM-primed MEFs, dose response, A1 (Bcl2A1) inhibitor project, cell-based, alternate construct, luminescence (AID 449757). The essentials:
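Test system: Flag-A1-IRES-BIM-primed MEF cells. Technique: luminescent caspase activity measurement with CaspaseGlo reagent. Dosing: 100 nL compound added per well by pin transfer. Times: 3-h compound at 37 °C, 30-min cooling, 1-h reagent at RT. Buffer or medium: RPMI-1640 growth medium with 10% FBS.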
Take `N#CC(C#N)=C1C=CC=CN1/C(=C\c1ccccc1Cl)C(=O)c1ccccc1`: the AC50 is 3.43 µM. Consider `CC(C)(C)c1ccc2c(c1)OC(C(=O)N/N=C\c1ccc[nH]1)CO2` (centres undefined), for which the AC50 is > 35 µM (inactive). Consider `CCc1nnc(NC(=O)CSc2nc(-c3ccccc3)cc(-c3ccc(F)cc3)c2C#N)s1`, for which the AC50 is 33.1 µM. As to `C=C1/C=C(\C)[C@](C)(O)C[C@H](O)CC(=O)[C@H](O)[C@@H](O)[C@H](C)C[C@H](C)OC(=O)/C(C)=C/CC/C=C/[C@@H]2O[C@H]2C[C@H](C)C1`, the AC50 is > 35 µM (inactive). For `NS(=O)(=O)c1ccc(N/N=C2/CCCCC2C2CCCCC2)c([N+](=O)[O-])c1` (centres undefined) the value was 32.3 µM. In the case of `CC1=NNC(=O)/C1=C\c1cn(-c2ccccc2)nc1-c1cccs1` it was 14.2 µM; in that of `CCn1c(SCC(=O)c2ccccc2)nnc1-c1cc2cc(Br)ccc2o1`, > 35 µM (inactive); in that of `Cc1ccc(NC(=O)CSc2nc3nc(C)c(Br)cc3[nH]2)cc1F`, > 35 µM (inactive). In the case of `O=C(Nc1ccc2oc(-c3ccccc3)nc2c1)c1ccccc1F` it was > 35 µM (inactive). Consider `CCOc1cccc(C(=O)Nc2cccc(-c3nnc(-c4ccc(C)cc4)o3)c2)c1`, for which the concentration at half-maximal activity (AC50) is 8.37 µM.

On to `CC1=NNC(=O)/C1=C\c1cn(-c2ccccc2)nc1-c1ccccc1`, for which the AC50 was 10.4 µM. For the molecule `COC(=O)c1ccc2c(c1)C(C)(C)C(/C=C/c1ccc(O)cc1)=[N+]2C`, the AC50 was 12.4 µM. As for `N#Cc1cccnc1N1CCN(C(=O)c2cccc3c2C(=O)c2ccc(-c4ccc(Cl)c(C(F)(F)F)c4)cc2S3(=O)=O)CC1`, the AC50 was > 35 µM (inactive). In the case of `O=C(NCCc1ccccc1)C(c1cccs1)N(C(=O)CCl)c1ccc(Cl)cc1` (centres undefined), the half-maximal activity concentration (AC50) is 13.3 µM. Consider `COC(=O)Cc1csc(/N=C/c2c(O)n(-c3cccc(C(F)(F)F)c3)c(=O)c3ccccc23)n1`, for which the AC50 was 18.1 µM. Consider `COc1ccc(-c2cc3ccccc3oc2=O)cc1NC(=S)NC(=O)c1ccc2c(c1)OCCO2`, for which the half-maximal activity concentration (AC50) was 6.36 µM. For the molecule `COc1cc(/C=C2/C(=N)N3C=CSC3=NC2=O)ccc1OCCCOc1cc(C)ccc1C`, the concentration at half-maximal activity (AC50) was 16.2 µM. For `COc1cccc(C(=O)C(C#N)=C(SC)SC)c1`, the AC50 is > 35 µM (inactive). `CCC1CCCCN1S(=O)(=O)c1ccc(NC(=O)c2nc(S(C)(=O)=O)ncc2Cl)cc1` (centres undefined): the AC50 was 3.73 µM.

`CCOc1ccc(N2C(=O)/C(=C\c3ccc(O)c(OC)c3)S(=O)(=O)C2c2cccc([N+](=O)[O-])c2)cc1` (centres undefined): the AC50 is > 35 µM (inactive). As to `O=S1(=O)CCOC[C@H](CC2CCCCC2)N1Cc1cccc(Cl)c1`, the AC50 was > 35 µM (inactive).

With `COc1ccc2[nH]c3c(=O)n(/N=C/[C@H]4C(C)C=C(C)CC4C)c(=O)[nH]c3c2c1` (some centres undefined), the concentration at half-maximal activity (AC50) is 11 µM. In the case of `CCOC(=O)C1=C(c2ccccc2)O/C(=C(/C#N)C(F)(F)F)S1` it was > 35 µM (inactive); in that of `O=C(c1ccc(COc2ccc3ccccc3c2)o1)N1N=C(C(F)F)CC1(O)C(F)F` (centres undefined), > 35 µM (inactive). Take `CCc1ccccc1NC(=O)C(CC)Sc1nc2cc3c(cc2c(=O)n1Cc1ccco1)OCO3` (centres undefined): the AC50 was > 35 µM (inactive). As to `COc1ccc(C2CC(c3c(O)cc(C)oc3=O)=NCCS2)c(OC)c1` (centres undefined), the AC50 was > 35 µM (inactive). For `CCOC(=O)/C(=C\c1cccnc1)C(=O)c1cc(C(C)=O)c(Nc2ccccc2)s1` the value was 4.1 µM; for `CC[C@H]1CN2CCc3cc(OC)c(OC)cc3[C@@H]2C[C@@H]1C[C@H]1NCCc2cc(OC)c(OC)cc21`, > 35 µM (inactive); for `COc1ccc(Cn2c(SCc3ccc(C)cc3)nc3cc(OC)c(OC)cc3c2=N)cc1Cl`, > 35 µM (inactive). On to `N#Cc1c(C(F)(F)F)cc(-c2ccccc2)nc1SCC(=O)Nc1sc2c(c1C#N)CCC2`, for which the AC50 was > 35 µM (inactive). For `CCOc1ccc(OCC(=O)N(CCC2=CCCCC2)c2c(N)n(Cc3ccccc3)c(=O)[nH]c2=O)cc1` the value was 20.9 µM; for `O=C(NCc1ccccc1Cl)c1cccc2c1C(=O)c1ccc(-c3ccc(OC(F)(F)F)cc3)cc1S2(=O)=O`, > 35 µM (inactive); for `COc1ccc2c(-c3cc4ccc(OCc5ccc(F)cc5)cc4oc3=O)cc(=O)oc2c1`, 21.1 µM. Turning to `Cc1ccc(C)c(NC(=S)NC(NC(=O)Cc2cccc3ccccc23)C(Cl)(Cl)Cl)c1` (centres undefined), the concentration at half-maximal activity (AC50) is 13.2 µM. As for `CC(C)N=c1scc(-c2ccco2)n1/N=C/c1ccc(O)c(O)c1`, the AC50 is > 35 µM (inactive). For the molecule `O=C(N=Nc1c(O)[nH]c2ccc([N+](=O)[O-])cc12)c1cc(-c2ccccc2Cl)nc2ccccc12`, the AC50 is > 35 µM (inactive).

`Cc1ccc(-c2nc(NC(=O)c3nn(C)cc3[N+](=O)[O-])sc2C)cc1C`: the AC50 was 3.62 µM. For the molecule `Cc1ccc(NC(=S)NC(NC(=O)Cc2cccc3ccccc23)C(Cl)(Cl)Cl)cc1` (centres undefined), the AC50 is 20.2 µM. In the case of `COc1ccccc1CCNC(C)CCc1ccc(O)cc1` (centres undefined) it was > 35 µM (inactive); in that of `CC(C)c1cccc(-c2ccc3c(c2)S(=O)(=O)c2cccc(C(=O)NC4CCCC4)c2C3=O)c1`, > 35 µM (inactive); in that of `O=C(Cn1c(C(F)(F)F)nc2ccccc21)N=Nc1c(O)[nH]c2ccc(Br)cc12`, 29.8 µM.

As for `CCc1ccc2nc(N(CCCN(C)C)C(=O)c3ccc(S(=O)(=O)N4CCc5ccccc5C4)cc3)sc2c1`, the AC50 was > 35 µM (inactive). `COc1cc(NC(=O)c2ccc(C)cc2C)ccc1NC(=O)c1cc2ccccc2o1`: the concentration at half-maximal activity (AC50) is 32.3 µM. In the case of `COc1ccc(C=C2C=C(C(C)(C)C)C(=O)C(C(C)(C)C)=C2)cc1OC`, the AC50 is 3.49 µM. `CCOc1ccc(NCc2cccn2-c2nnc(N3CCC(C(=O)NCCCN4CC(C)CC(C)C4)CC3)s2)cc1` (centres undefined): the AC50 was > 35 µM (inactive). As for `Cc1ccc(-c2nc(NC(=O)c3nn(C)cc3[N+](=O)[O-])sc2C)cc1`, the concentration at half-maximal activity (AC50) was 6.7 µM. In the case of `CC(C)(C)c1ccc(C(=O)Nc2ccc(O)c3c(=O)cc(-c4cccc(Cl)c4)oc23)cc1` it was > 35 µM (inactive). In the case of `Cc1ccc(C(=O)/C=C/C(=O)c2ccc(C)cc2)cc1`, the half-maximal activity concentration (AC50) is 5.64 µM. As for `Cc1ccc(NC(=O)c2ccc(N/N=C/c3cccc(O)c3)c([N+](=O)[O-])c2)cc1`, the AC50 was 34.6 µM. As for `CCOc1cc(/C=N/Nc2cc(C)nc(-n3nc(C)cc3C)n2)ccc1O`, the AC50 was > 35 µM (inactive). In the case of `O=C(Nc1ccc2oc(-c3ccccc3F)nc2c1)c1ccccc1F` it was > 35 µM (inactive); in that of `CC(=O)Nc1ccc(NC(=O)C(=O)NCC(c2ccco2)N2CCc3ccccc32)cc1` (centres undefined), 28.9 µM; in that of `CCCc1ccc(OCc2ccc(C(=O)N/N=C/c3cccc([N+](=O)[O-])c3)o2)c(OC)c1`, 6.57 µM. With `Cc1ccc(C)c(S(=O)(=O)NCC(=O)Nc2sc3c(c2C(N)=O)CCC(C)C3)c1` (centres undefined), the AC50 was > 35 µM (inactive).

Consider `COc1cc(C(=O)Nc2cc3c(cc2N2CCCCC2)n(C)c(=O)n3C)cc(OC)c1OC`, for which the AC50 was > 35 µM (inactive). For the molecule `CCOc1ccc2nc(NCCNC(=O)Nc3cccc(C)c3)c(C#N)cc2c1`, the half-maximal activity concentration (AC50) is 33.9 µM.

As for `CCc1ccc(NC(=O)c2nc(S(=O)(=O)Cc3ccccc3)ncc2Cl)cc1`, the AC50 was > 35 µM (inactive). As to `CC1(C)C[C@H](O)[C@]2(CO)[C@H](O)C[C@]3(C)C(=CCC4[C@@]5(C)CC[C@H](O)C(C)(C)C5CC[C@]43C)[C@@H]2C1` (some centres undefined), the AC50 was > 35 µM (inactive). Turning to `Clc1ccccc1CN(Cc1ccccc1)c1ncnc2nc[nH]c12`, the AC50 was > 35 µM (inactive). For the molecule `Cn1cc([N+](=O)[O-])c(C(=O)Nc2cc(Oc3ccccc3)cc([N+](=O)[O-])c2)n1`, the concentration at half-maximal activity (AC50) was 19.5 µM.

As to `CCCCNC(=O)c1ccc(Cn2c(=S)[nH]c3c([nH]c4ccc(OC)cc43)c2=O)cc1`, the AC50 was 4.77 µM. With `COc1cc(/C=C(/C#N)c2nc3ccccc3[nH]2)ccc1OCC(=O)Nc1ccccc1C`, the AC50 is 6.32 µM. For `COc1cc(NC(=O)c2ccccc2)c(OC)cc1NC(=O)Cc1ccc(Br)cc1` the value was > 35 µM (inactive); for `CCOc1ccc(NC(=S)NC(=O)/C=C/c2ccc(C)cc2)c([N+](=O)[O-])c1`, 21 µM; for `COc1ccccc1-c1cc(C(F)(F)F)nc(S(=O)(=O)CCCC(=O)NC(C)C)n1`, 8.84 µM. For `O=C(COc1ccc(/C=N/NC(=O)c2cc3ccccc3o2)cc1Cl)Nc1ccccc1` the value was 9.15 µM; for `COc1cc(CN2CCN(c3cc(C)ccc3C)CC2)ccc1O`, > 35 µM (inactive); for `COc1cc2ncnc(NCc3ccc(F)cc3)c2cc1OC`, > 35 µM (inactive). In the case of `COc1ccc(NC(=O)c2cccc3c2C(=O)c2ccc(-c4ccc(F)cc4OCc4ccccc4)cc2S3(=O)=O)cc1`, the AC50 was > 35 µM (inactive). Take `Cc1ccc(C2(c3ccc(C)cc3)CC2C(=O)Nc2ccc([N+](=O)[O-])cc2O)cc1` (centres undefined): the AC50 was > 35 µM (inactive). With `C=C1CCc2c([nH]c3ccc(OCC(C)C)cc23)C1=O`, the concentration at half-maximal activity (AC50) was 8.5 µM. In the case of `O=C(NC[C@H]1CCCO1)c1cccc2c1C(=O)c1ccc(-c3ccc(F)cc3OCc3ccccc3)cc1S2(=O)=O` it was > 35 µM (inactive); in that of `Nc1c(C(=O)Nc2ccc(S(=O)(=O)N3CCCC3)cc2)sc2nc3ccc(OC(F)(F)F)cc3cc12`, 23.3 µM. Regarding `COc1ccc(OC[C@@H](O)CNC(=O)c2cccc3c2C(=O)c2ccc(-c4ccc(F)cc4OCc4ccccc4)cc2S3(=O)=O)cc1`, the AC50 was > 35 µM (inactive).

In the case of `CCOC(=O)Cc1csc(/N=C/c2c(O)n(-c3ccc(C)c(C)c3)c(=O)c3ccccc23)n1`, the concentration at half-maximal activity (AC50) is 15.9 µM. With `O=C(/C=C/c1ccc(F)cc1)NC(=S)Nc1ccccc1C(=O)NC1CCCCC1`, the AC50 is > 35 µM (inactive). For `CC1CCc2c(sc3nc(C(C)(C)C)nc(N4CCN(C(=O)CCl)CC4)c23)C1` (centres undefined) the value was 10.2 µM; for `O=C(COc1ccccc1[N+](=O)[O-])Nc1ccc(NC(=O)c2cc3ccccc3o2)cc1`, 28.7 µM; for `CCOC(=O)/C(=C\c1ccc(OC(F)F)cc1)C1=Nn2c(nnc2-c2ccc(Cl)cc2)SC1`, 4.71 µM.
